Source: PubChem BioAssay (several laboratories)
Shown are actives, neighbours in structure and some others; about 2.6% of the full set was active somewhere.
SENP6 inh: SENP6 protease inhibitors, primary screen, biochemical, luminescence, uHTS. Sentrin-specific protease 6 (Homo sapiens), Q9GZR1. Recombinant SENP6 catalytic domain, aminoluciferin luminescence. inhibition, % at 10 µM. actives 1.8% (n = 330,000). AID 2599, 2010;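 active = inhibition above about 50% at the single tested dose, limit read from the data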;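 note: plate controls were DMSO wells with enzyme for no effect and DMSO wells lacking enzyme for full effect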
SENP7 block: SENP7 protease inhibitors, primary screen, biochemical, luminescence, uHTS; Sentrin-specific protease 7 (Homo sapiens), Q9BQF6; recombinant SENP7, Z-RLRGG-aminoluciferin luminescence, 40 min; inhibition, % at 5 µM; actives 1.5% (n = 330,000);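 active = inhibition above about 50% at the single test dose, limit read from the data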;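 note: plate controls were DMSO with enzyme for no effect and no enzyme buffer wells for full effect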
SENP8 block-1: human SENP8 protease inhibitors, primary screen, biochemical, fluorescence, Nedd8 protein substrate, uHTS; recombinant SENP8; inhibition, % at 20 µM; actives 0.64% (n = 360,000); AID 602440, 2012; in the data active = inhibition mostly above about 40%, no sharp cut-off; inactive = mostly below about 27%
Target sequence (Q96LD8 whole entry, looked up): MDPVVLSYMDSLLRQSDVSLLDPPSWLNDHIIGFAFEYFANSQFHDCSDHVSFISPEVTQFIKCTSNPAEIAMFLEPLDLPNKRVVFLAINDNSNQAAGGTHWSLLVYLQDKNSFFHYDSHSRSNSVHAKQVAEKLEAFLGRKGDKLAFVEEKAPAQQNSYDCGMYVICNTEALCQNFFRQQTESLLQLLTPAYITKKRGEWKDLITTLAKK
SENP1 FRET inh: human SENP1 catalytic domain inhibitors, primary screen, biochemical, FRET, uHTS | inhibition, % at 10 µM | Sentrin-specific protease 1 (Homo sapiens), Q9P0U3 | recombinant SENP1 catalytic domain, CyPet-SUMO1-YPet FRET cleavage | actives 0.21% (n = 360,000);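 active = inhibition at least 30% at 10 µM, raw YFP signal under a set limit, fluorescence ratio 0.5 to 1.5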;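 note: 0% = enzyme with DMSO and 100% = no enzyme wells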
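Test system: hSENP1 catalytic domain, recombinant; Amount: 20 pM final SENP1 enzyme; Medium: Tris pH 8 buffer plus EDTA, NaCl, BME, BSA, NP40, catalase; Schedule: 50 min enzyme reaction, room temperature, light-protected; Technique: FRET fluorescence in CFP and YFP emission channels; Controls: no-enzyme wells low, DMSO-plus-enzyme wells high control.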
Platelet DG rel: inhibitors of platelet dense granule secretion, primary screen, cell-based, MLPCN, human platelets; inhibition, %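 (compounds screened at 7.5 µM in platelet-rich plasma)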; actives 0.22% (n = 300,000); human platelet-rich plasma, SFLLRN dense granule ATP release, luminescence;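 active = mean replicate score, as percent of positive control, at or above 50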
SENP8 block-2: SENP8 protease inhibitors, primary screen, biochemical, luminescence; AID 2540, 2010; inhibition, % at 10 µM; Sentrin-specific protease 8 (Homo sapiens), Q96LD8; purified SENP8, Z-RLRGG-aminoluciferin cleavage; actives 1.2% (n = 330,000); in the data active = inhibition above about 50%
SENP8 confirm: SENP8 protease inhibitors, retest, confirmation, biochemical, luminescence, single concentration; AID 488912, 2010; Recombinant SENP8, Z-RLRGG-aminoluciferin luminescence, 60 min; inhibition, % at 12.5 µM; actives 40% (n = 6,200); shares compounds with SENP7 block;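 active = mean inhibition across replicates above about 50%, limit read from the data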
SENP6 conf: SENP6 protease inhibitors, confirmation, biochemical, luminescence, single concentration; inhibition, % at 12.5 µM; shares compounds with SENP7 block; actives 58% (n = 6,200); AID 488915, 2010; recombinant SENP6, Z-RLRGG-aminoluciferin luminescence
SENP7 conf: SENP7 protease inhibitors, retest, confirmation, biochemical, luminescence, single concentration; shares compounds with SENP7 block; recombinant SENP7, Z-RLRGG-aminoluciferin luminescence, 40 min; inhibition, % at 12.5 µM; actives 69% (n = 6,200); AID 488917, 2010
Casp3 SENP sel: caspase-3 protease inhibitors, confirmation, selectivity assay for SENP inhibitor project, biochemical, single concentration. actives 60% (n = 6,200). purified caspase-3, Z-DEVD-aminoluciferin luminescence, 60 min. inhibition, % at 12.5 µM. shares compounds with SENP7 block. AID 488918, 2010;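 active = mean inhibition above about 50%, limit read from the data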;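 note: plate controls were enzyme with DMSO for no effect and wells without caspase-3 for full effect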
Target sequence (P42574 28-227 limits assumed): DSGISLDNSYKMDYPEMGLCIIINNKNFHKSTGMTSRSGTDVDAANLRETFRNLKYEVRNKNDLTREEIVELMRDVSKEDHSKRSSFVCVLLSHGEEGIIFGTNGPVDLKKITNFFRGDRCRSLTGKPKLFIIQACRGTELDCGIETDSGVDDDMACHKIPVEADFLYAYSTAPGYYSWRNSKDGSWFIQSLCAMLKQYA
SENP luc ctr: interferes with luciferase luminescence in SENP counter-screen; shares compounds with SENP7 block; Pre-incubated SENP8/Z-RLRGG-aminoluciferin, luciferase luminescence interference; inhibition, % at 12.5 µM; actives 39% (n = 6,200); AID 488919;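 active = mean inhibition above about 50% when retested at one dose, limit read from the data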;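 note: plate controls were DMSO wells with completed reaction for no effect and substrate without enzyme for full effect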
Active calls of the source: *.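 Rule for the calls, unless noted: active = mean inhibition above about 50% in the one-dose retest (limit read from the data); inactive = the rest.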

Screening CCC1(c2ccccc2)NC(=O)N(CC(=O)Nc2cc(Cl)ccc2N2CCN(C)CC2)C1=O (stereo not given) returned SENP6 inh -17, SENP7 block -4, SENP8 block-1 11, SENP1 FRET inh 3 and SENP8 block-2 4.
Screening Cc1cccc(NC(=O)CCN2C(=O)c3cccc([N+](=O)[O-])c3C2=O)c1 returned SENP6 inh -6, SENP7 block 3, SENP8 block-1 9, SENP1 FRET inh -3 and SENP8 block-2 6.
CCCc1nn(C)c(C(=O)Nc2ccc(C(C)(C)C)cc2)c1Cl was read as SENP6 inh -7, SENP7 block 5, SENP8 block-1 -2, SENP1 FRET inh -1, Platelet DG rel -1 and SENP8 block-2 -5.
For Oc1cccc(/C=C/c2ccc3cccc(O)c3n2)c1 the results were SENP6 inh 94*, SENP7 block 96*, SENP8 block-1 -44, SENP1 FRET inh 0, Platelet DG rel 25, SENP8 block-2 94*, SENP8 confirm 97*, SENP6 conf 98*, SENP7 conf 102*, Casp3 SENP sel 92* and SENP luc ctr 97*.
`O=C(Nc1ccc2ccccc2c1)c1onc2c1CCCC2` gave SENP6 inh 80*, SENP7 block 52*, SENP8 block-1 1, SENP1 FRET inh -3, Platelet DG rel 1, SENP8 block-2 65*, SENP8 confirm 39, SENP6 conf 82*, SENP7 conf 93*, Casp3 SENP sel 60* and SENP luc ctr 44.
Screening O=C(Nc1cccc2ncccc12)c1cc2ccccc2o1 returned SENP6 inh 0, SENP7 block 4, SENP8 block-1 1, SENP1 FRET inh 1, Platelet DG rel 6 and SENP8 block-2 -5.
Screening Cc1ccnc(NC(=O)c2ccc(Cl)s2)c1 returned SENP6 inh 76*, SENP7 block 72*, SENP8 block-1 6, SENP1 FRET inh 2, Platelet DG rel -6, SENP8 block-2 67*, SENP8 confirm 76*, SENP6 conf 75*, SENP7 conf 93*, Casp3 SENP sel 86* and SENP luc ctr 77*.
For CC1=NN(c2ccccc2)C(=O)/C1=C\c1sccc1C the results were SENP6 inh -3, SENP7 block -6, SENP8 block-1 18, SENP1 FRET inh 1, Platelet DG rel 1 and SENP8 block-2 -5.
COc1ccc(NC(=O)c2ccccc2)cc1 was read as SENP6 inh 51*, SENP7 block 58*, SENP8 block-1 15, SENP1 FRET inh 0, SENP8 block-2 41, SENP8 confirm 31, SENP6 conf 32, SENP7 conf 78*, Casp3 SENP sel 79* and SENP luc ctr 57*.
For C=CCNC(=O)C1CC(=O)N(c2ccc(OCC(=O)N3CCCC3)cc2)C1 (stereo not given) the results were SENP6 inh -6, SENP7 block 9, SENP8 block-1 14, SENP1 FRET inh -5, Platelet DG rel 4 and SENP8 block-2 -8.
`CC1CCc2c(sc(NC(=O)c3ccco3)c2C(=O)O)C1` (stereo not given) gave SENP6 inh 78*, SENP7 block 5, SENP8 block-1 -107, SENP1 FRET inh 1, Platelet DG rel 1, SENP8 block-2 62*, SENP8 confirm 78*, SENP6 conf 72*, SENP7 conf 88*, Casp3 SENP sel 66* and SENP luc ctr 65*.
`COc1nsnc1NS(=O)(=O)c1ccc(NC(=S)NC(=O)c2cccnc2)cc1` gave SENP6 inh 54*, SENP7 block 30, SENP8 block-1 16, SENP1 FRET inh 1, Platelet DG rel 1, SENP8 block-2 24, SENP8 confirm 55*, SENP6 conf 51*, SENP7 conf 82*, Casp3 SENP sel 84* and SENP luc ctr 55*.
Screening Fc1cccc(C2NN=C(c3ccccc3)S2)c1 (stereo not given) returned SENP6 inh 92*, SENP7 block 97*, SENP8 block-1 -72, SENP1 FRET inh -2, Platelet DG rel 17, SENP8 block-2 52*, SENP8 confirm 29, SENP6 conf 54*, SENP7 conf 80*, Casp3 SENP sel 65* and SENP luc ctr 14.
For Cc1cc(C)n(-c2ccc(C(=O)OCC(=O)Nc3ccc(S(N)(=O)=O)cc3)cc2)n1 the results were SENP6 inh -9, SENP7 block -4, SENP8 block-1 13, SENP1 FRET inh -2 and SENP8 block-2 -14.
CCN(CC)c1ccc(Nc2cc3n(c(=O)n2)CCc2cc(OC)c(OC)cc2-3)cc1 was read as SENP6 inh 15, SENP7 block 5, SENP8 block-1 -38, SENP1 FRET inh 2, Platelet DG rel 20 and SENP8 block-2 19.
For CC1=NN(C(N)=S)C(=O)C1N=Nc1c(Br)cc(Br)cc1Br (stereo not given) the results were SENP6 inh 85*, SENP7 block 0, SENP8 block-1 18, SENP1 FRET inh 3, Platelet DG rel 9, SENP8 block-2 74*, SENP8 confirm 1, SENP6 conf 82*, SENP7 conf 90*, Casp3 SENP sel 51* and SENP luc ctr 58*.
Screening CCCCOc1ccc(/C=N/NC(=S)Nc2cc(C)ccc2C)cc1 returned SENP6 inh 10, SENP7 block -2, SENP8 block-1 5, SENP1 FRET inh 2, Platelet DG rel 5 and SENP8 block-2 2.
`Oc1ccc(/C=N/N(c2ccccc2)c2ccccc2)cc1O` gave SENP6 inh 2, SENP7 block 0, SENP8 block-1 -3, SENP1 FRET inh -4, Platelet DG rel 15 and SENP8 block-2 2.
